Among the data in ChEMBL document CHEMBL1151279, “Sesquiterpenoids and norsesquiterpenoids from the Formosan soft coral Lemnalia laevis” (2005) are EC50 values, retold here.

One assay concerns P388. Nature of the assay: Cytotoxicity against mouse P388 cells. The class given is functional. Particulars: read-out: ED50 (the source's name). The method in brief:
(§1)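 Cytotoxicity assay run as previously described, with test compounds at three concentrations (50, 5 and 0.5 µg/mL). HT29 cells are human colon adenocarcinoma. P-388 cells are mouse lymphocytic leukemia, supplied by J. M. Pezzuto.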

A further assay has as its system HT-29. Nature of the assay: Cytotoxicity against human HT-29 cells. In kind it is functional. Particulars: read-out: ED50 (the source's name). A digest of the protocol:
as §1

≈ marks a conversion by molar mass, not a printed value.

Consider `C[C@H]1CCC=C2CCC(C(C)(O)CO)=C[C@@]21C` (some centres not stated), for which the EC50 was determined as 0.21 µg/mL (≈ 0.888 µM) in the assay with P388 and 0.33 µg/mL (≈ 1.4 µM) in the assay with HT-29.
On to `CC(=O)[C@@H]1C(=O)CC[C@]23O[C@H]2[C@H](O)C[C@H](C)[C@@]13C`, for which the EC50 with P388 and in the assay with HT-29 was above 5 µg/mL each time.
`CC(=O)O[C@@H]1C(=O)CCC2=CC(=O)C[C@H](C)[C@@]2(C)/C=C\1C` (single isomer, unassigned) [LAEVINONE A]: the EC50 with P388 and in the assay on HT-29 was above 5 µg/mL throughout.
For `CC(=O)[C@H]1[C@@H](OC=O)CCC2=C[C@@H](O)C[C@H](C)[C@]21C` [LAEVINOL A], the EC50 with P388 and with HT-29 was above 5 µg/mL throughout.
Take `CC(=O)[C@H]1[C@@H](O)CCC2=C[C@@H](O)C[C@H](C)[C@]21C` [LAEVINOL B]: the EC50 in the assay on P388 and in the assay with HT-29 was above 5 µg/mL throughout.
With `CC(=O)[C@H]1[C@H](O)CCC2=C[C@@H](O)C[C@H](C)[C@]21C` [LAEVINOL C], the EC50 in the assay with P388 and in the assay on HT-29 was above 5 µg/mL throughout.
Regarding `CC(=O)[C@H]1[C@@H](O)CCC2=C[C@H](O)C[C@H](C)[C@]21C` [LAEVINOL D], the EC50 with P388 and with HT-29 was above 5 µg/mL each time.
Take `CC(=O)[C@H]1C(=O)CCC2=C[C@@H](O)C[C@H](C)[C@]21C` [LAEVINOL E]: the EC50 in the assay with P388 and in the assay with HT-29 was above 5 µg/mL throughout.
Turning to `CC(=O)[C@H]1[C@H](O)CC[C@]23O[C@H]2[C@@H](O)C[C@H](C)[C@@]13C` [LAEVINOL F], the EC50 in the assay on P388 and in the assay on HT-29 was above 5 µg/mL in each case.
As to `CC(=O)[C@H]1[C@H](O)CC[C@]23O[C@H]2[C@H](O)C[C@H](C)[C@@]13C` [LAEVINOL G], the EC50 in the assay with P388 and in the assay with HT-29 was above 5 µg/mL throughout.
In the case of `CC(=O)[C@H]1[C@H](O)CC[C@]23O[C@H]2CC[C@H](C)[C@@]13C` [LAEVINOL H], the EC50 with P388 and with HT-29 was above 5 µg/mL each time.
